Measurements taken from ChEMBL document CHEMBL4325864, “Discovery of new potent protein arginine methyltransferase 5 (PRMT5) inhibitors by assembly of key pharmacophores from known inhibitors” (Bioorg Med Chem Lett, 2018).
pIC50: −log10 of the molar value. One block for each compound: values may come before it.

How the values were obtained:
PRMT5/MEP50 complex = PRMT5/MEP50 complex (Homo sapiens, UniProt O14744); test: Inhibition of recombinant human N-terminal FLAG-tagged PRMT5 (2 to end residues) /human N-terminal His-tagged MEP50 (2 to end residues) expressed in HEK293F cells pretreated for 15 mins followed by substrate and [3H]-SAM addition measured after 60 mins by scintillation proximity assay; assay type: cell-based
Sequence of PRMT5/MEP50 complex (O14744 whole entry): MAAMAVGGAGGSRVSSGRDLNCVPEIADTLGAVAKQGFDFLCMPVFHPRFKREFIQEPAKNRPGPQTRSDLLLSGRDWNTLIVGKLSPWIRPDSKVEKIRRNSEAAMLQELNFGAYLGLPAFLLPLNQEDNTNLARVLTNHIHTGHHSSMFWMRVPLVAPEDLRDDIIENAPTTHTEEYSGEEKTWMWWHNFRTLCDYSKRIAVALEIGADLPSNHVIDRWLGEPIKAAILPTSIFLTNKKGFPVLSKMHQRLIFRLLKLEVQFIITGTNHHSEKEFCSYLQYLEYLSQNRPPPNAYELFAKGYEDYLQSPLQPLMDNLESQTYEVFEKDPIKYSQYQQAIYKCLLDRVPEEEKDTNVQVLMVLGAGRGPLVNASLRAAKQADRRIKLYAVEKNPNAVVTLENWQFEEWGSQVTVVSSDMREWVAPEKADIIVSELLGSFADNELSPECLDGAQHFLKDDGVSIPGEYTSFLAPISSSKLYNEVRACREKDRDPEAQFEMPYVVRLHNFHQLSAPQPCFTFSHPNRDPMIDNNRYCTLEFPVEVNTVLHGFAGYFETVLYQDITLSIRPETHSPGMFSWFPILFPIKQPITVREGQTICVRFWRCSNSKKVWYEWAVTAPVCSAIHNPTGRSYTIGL
Sequence of PRMT5/MEP50 complex (Q9BQA1 whole entry, further chain): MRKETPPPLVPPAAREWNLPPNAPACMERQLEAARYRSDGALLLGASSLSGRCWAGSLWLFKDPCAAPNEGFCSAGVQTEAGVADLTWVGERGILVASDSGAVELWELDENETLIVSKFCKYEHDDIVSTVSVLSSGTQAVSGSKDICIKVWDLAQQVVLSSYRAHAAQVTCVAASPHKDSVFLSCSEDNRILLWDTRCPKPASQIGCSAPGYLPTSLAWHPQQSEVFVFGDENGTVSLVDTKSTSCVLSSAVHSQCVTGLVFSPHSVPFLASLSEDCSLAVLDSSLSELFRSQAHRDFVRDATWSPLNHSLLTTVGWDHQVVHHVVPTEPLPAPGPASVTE
Summary of the method: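 PRMT5 enzymatic inhibition measured by radiometric scintillation proximity assay; IC50 determined.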

[1] = biological target: T1, Protein arginine N-methyltransferase 5 (Homo sapiens, UniProt O14744); test: Inhibition of PRMT5 in human KARPAS422 cells assessed as decrease in symmetric arginine dimethylation of SmD3 after 4 days by Western blot analysis; assay type: cell-based; settings: in the assay text read “after 72 h” for “after 4 days”
T1 sequence (O14744 whole entry): as the sequence (O14744 whole entry) above
Summary of the method: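 KARPAS-422 and SU-DHL-4 cells treated across a concentration range; symmetric arginine dimethylation of SmD3 detected by Western blot with symmetric dimethyl arginine (SDMA) antibody.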

[2] = biological target: T1, Protein arginine N-methyltransferase 5; test: Inhibition of PRMT5 (unknown origin)
[3] = biological target: T1, Protein arginine N-methyltransferase 5; test: Inhibition of full-length N-terminal FLAG-tagged PRMT5 (unknown origin) (1 to 637 residues) expressed in baculovirus infected Sf9 insect cells using histone H4 as peptide after 5 hrs in presence of [H3]AdoMet by scintillation proximity assay

Structure (SMILES): O=C(CCN1CCc2ccccc2C1)NNC(=O)c1ccccc1
pIC50 (PRMT5/MEP50 complex): 4.14

Structure (SMILES): O=C(CCN1CCc2ccccc2C1)Nc1cccc2ncccc12
pIC50 (PRMT5/MEP50 complex): < 4.00

Structure (SMILES): O=C(NC[C@H]1C[C@@H]2CC[N@@]1C[C@@H]2CN1CCC(Cc2ccccc2)CC1)c1ccc2c(c1)OCO2
pIC50 [2]: 5.82

Structure (SMILES): O=C(CCN1CCc2ccccc2C1)Nc1ccc(Oc2ccccc2)cc1
pIC50 (PRMT5/MEP50 complex): < 4.00

Structure (SMILES): COc1ccc(NC(=O)CCN2CCc3ccccc3C2)cc1
pIC50 (PRMT5/MEP50 complex): < 4.00

Structure (SMILES): Nc1ncnc2c1ncn2[C@@H]1O[C@H](C[C@@H](N)CC[C@H](N)C(=O)O)[C@@H](O)[C@H]1O [SINEFUNGIN]
pIC50 [3]: 5.07

Second part, the compound after the results:

pIC50 (PRMT5/MEP50 complex): < 4.00
Structure (SMILES): Cc1ccc(NC(=O)CCN2CCc3ccccc3C2)cc1

inhibition [1]: Dose-dependent effect
Structure (SMILES): O=C(NC[C@H](O)CN1CCc2ccccc2C1)c1cc(NC2COC2)ncn1

pIC50 (PRMT5/MEP50 complex): 4.34
Structure (SMILES): O=C(CCN1CCc2ccccc2C1)Nc1cccc(F)c1

pIC50 (PRMT5/MEP50 complex): 4.16
Structure (SMILES): O=C(CCN1CCc2ccccc2C1)Nc1nccc(C(F)(F)F)n1

pIC50 (PRMT5/MEP50 complex): < 4.00
Structure (SMILES): Cc1ccc(NC(=O)CCN2CCc3ccccc3C2)c([N+](=O)[O-])c1

pIC50 (PRMT5/MEP50 complex): < 4.00
Structure (SMILES): CCOC(=O)c1ccc(NC(=O)CCN2CCc3ccccc3C2)cc1

pIC50 (PRMT5/MEP50 complex): 4.28
Structure (SMILES): CC(=O)c1cccc(NC(=O)CCN2CCc3ccccc3C2)c1
